Consider one molecule from ChEMBL document CHEMBL5634162, “Cyclohexylalanine-Containing α-Helical Amphipathic Peptide Targets Cardiolipin, Rescuing Mitochondrial Dysfunction in Kidney Injury” (J Med Chem, 2024).

The source made the active and inactive calls. The rule behind the calls is not given here. Where a SMILES comes first, the peptide text is derived from it. Bridges are numbered along the chain shown (N, C = ends). Roman numbers before positions name the chains, in order. [ ]: non-standard residue; d: D form. The star is where a group is joined. 5TAMRA = CN(C)c1ccc2c(c1)Oc1cc(N(C)C)ccc1C21OC(=O)c2cc(C(=O)*)ccc21; Cha = N[C@@H](CC1CCCCC1)C(=O)O

The subject of series [1] is Mus musculus. As to the kind of experiment: Protection against […] C57BL/6 mouse model assessed as reduction in serum BUN level at 1 mg/kg, ip administered thrice a week prior to induction of bilateral ischemia-reperfusion injury measured after 6 days. Conditions: time 6.0 day. The format is functional, organism-based.
Series [2] has as its system Epithelial cell. As to the kind of experiment: Induction of H2O2-reduced ATP production in human tubular epithelial cells at 10 to 20 nM incubated for 3 hrs followed by H2O2 measured after 1 hr by fluorescene based analysis. It counts as functional. The note with it: dose 10-20 nM, time 4.0 hrs.
Series [3] concerns Mus musculus. As to the kind of experiment: Protection against colistin-induced nephrotoxicity in C57BL/6 mouse model assessed as reduction in blood creatinine level at 1 mg/kg, ip administered once every other day measured upto 7 days. The format is functional, organism-based. The note with it: time <= 7.0 day. The method in brief: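 Male C57BL/6 mice, 7 weeks: colistin 20 mg/kg sc daily for 7 days, peptide 1 mg/kg ip every other day, n = 5 per group. BUN by autoanalyzer and creatinine by modified Jaffe reaction after 7 days; mean ± SEM.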

The test system of series [4] is Mus musculus. As to the kind of experiment: Protection against colistin-induced nephrotoxicity in C57BL/6 mouse model assessed as reduction in tubular dilation at 1 mg/kg, ip administered once every other day measured after 7 days by […] analysis. It counts as functional, organism-based. Conditions: time 7.0 day. In outline:
(§1)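 Seven-week-old male C57BL/6 mice got colistin 20 mg/kg SC daily for 7 days plus peptide 1 mg/kg intraperitoneally every other day; groups of n = 5 (control, colistin, colistin + peptide). Kidneys were taken at day 7. Cytochrome C was detected by immunohistochemistry (citrate antigen retrieval, HRP-polymer detection, hematoxylin counterstain). Sections were also stained with PAS and Masson's trichrome to score histologic damage and fibrosis.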

The test system of series [5] is Epithelial cell. As to the kind of experiment: Induction of H2O2-reduced mitochondrial membrane potential in human tubular epithelial cells at 20 to 60 nM pretreated for 3 hrs followed by H2O2 addition measured after 30 mins by fluorescence based analysis. It counts as functional. Conditions: dose 20-60 nM. The method in brief: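 hTECs given peptide 3 h then H2O2 1 mM for 30 min; TMRE 600 nM for 15 min, washed, HBSS, plate reader at 37 °C (Ex/Em 525/575 nm).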

Series [6] deals with Mus musculus. The series is described as follows: Protection against colistin-induced nephrotoxicity in C57BL/6 mouse model assessed as reduction in renal fibrosis at 1 mg/kg, ip administered once every other day measured after 7 days by […] analysis. It counts as functional, organism-based. The note with it: time 7.0 day. In outline: as §1
In series [7] the test system is Mus musculus. The series is described as follows: Protection against […] C57BL/6 mouse model assessed as reduction in serum creatinine level at 1 mg/kg, ip administered thrice a week prior to induction of bilateral ischemia-reperfusion injury measured after 6 days. The format is functional, organism-based. Conditions: time 6.0 day.
In a further series the test system is Mitochondria. As to the kind of experiment: Inhibition of CCCP -induced mitochondrial ROS generation in human HeLa cells incubated for 190 mins followed by CCCP addition measured after 90 mins by MitoSOX probe based analysis. The format is functional. Conditions: dose 5-20 nM. In outline: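 HeLa cells seeded, stained 24 h later with MitoSOX 5 μM for 10 min, washed, HBSS, read on plate reader at 37 °C (Ex/Em 510/580 nm).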

Series [8] concerns Epithelial cell. As to the kind of experiment: Reversal of H2O2-induced IL-18 mRNA level in human tubular epithelial cells at 10 to 100 nM by qPCR analysis. The format is functional, cell-based. The note with it: dose 10-100 nM. A general note: In qPCR the cycle at which signal appears reflects the starting amount.
Series [9] concerns Mus musculus. The series is described as follows: Protection against colistin-induced nephrotoxicity in C57BL/6 mouse model assessed as reduction in tubular casts at 1 mg/kg, ip administered once every other day measured after 7 days by […] analysis. The format is functional, organism-based. The note with it: time 7.0 day. The method in brief:
as §1

Series [10] deals with Mus musculus. The series is described as follows: Protection against colistin-induced nephrotoxicity in C57BL/6 mouse model assessed as reduction in P-21 level at 1 mg/kg, ip administered once every other day measured after 7 days by IHC analysis. The format is functional, organism-based. The note with it: time 7.0 day. In outline:
(§2)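 Male C57BL/6 mice, 7 weeks: colistin 20 mg/kg sc daily for 7 days, peptide 1 mg/kg ip once every other day, n = 5 per group. Day-7 kidney sections, citrate antigen retrieval, immunohistochemistry with HRP polymer secondary and hematoxylin counterstain; PAS and Masson's trichrome for damage.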

The test system of series [11] is Epithelial cell. As to the kind of experiment: Reversal of H2O2-induced IL-1beta mRNA level in human tubular epithelial cells at 10 to 100 nM by qPCR analysis. The format is functional, cell-based. Conditions: dose 10-100 nM.
The test system of series [12] is Mus musculus. The series is described as follows: Protection against colistin-induced nephrotoxicity in C57BL/6 mouse model assessed as reduction in NGAL level at 1 mg/kg, ip administered once every other day measured after 7 days by IHC analysis. It counts as functional, organism-based. Conditions: time 7.0 day. The method in brief:
as §2

Another series concerns HeLa. As to the kind of experiment: Reversal of H2O2-induced mitochondrial damage in human HeLa cells assessed as formation of long cristae at 50 to 100 nM preincubated for 2 hrs followed by H2O2 addition for 2 hrs by TEM analysis. The note with it: dose 50-100 nM, time 4.0 hrs. The format is functional, cell-based. The method in brief: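 HeLa cells were pretreated with 50 or 100 nM peptide for 2 h, then exposed to 0.5 mM H2O2 for 2 h. They were fixed in Karnovsky's fixative (pH 7.2), postfixed in osmium, embedded in Spurr's resin and stained with uranyl acetate/lead citrate for TEM. Cristae longer than 0.5 μm were counted from at least 50 mitochondrial images.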

A short description of series [13]: Drug localization in CCCP-damaged mitochondria of human HeLa cells at 100 nM incubated for 3 hrs by NAO probe based assay. It counts as ADME. The note with it: 0.1 µM. In outline: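 HeLa cells given TAMRA-labelled peptide 100 nM for 3 h and cardiolipin stained with NAO (100 nM, 1 h), with or without 20 μM CCCP for 30 min; LysoTracker 50 nM. Confocal images, Pearson r from five independent images (63×) per condition.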

Series [14] concerns Epithelial cell. As to the kind of experiment: Reversal of H2O2-induced mitochondrial dysfunction in human tubular epithelial cells assessed as increase in glycolytic PER level measured for 40 to 60 mins by Seahorse assay. It counts as functional, cell-based. Conditions: dose 10-50 nM, time 40-60 min. In outline:
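hTECs were exposed to H2O2 with peptide at 10 or 50 nM (n = 6 per group), then run on a Seahorse XFe96. OCR was read after sequential 2 μM oligomycin, 1 μM FCCP, and 0.5 μM rotenone/antimycin A. ECAR was read after 10 mM glucose, 1 μM oligomycin and 50 mM 2-DG. Glycolytic proton efflux rate was taken as glycoATP production rate.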

The nature of series [15]: Toxicity in C57BL/6 mouse model of colistin-induced nephrotoxicity assessed as animal survival at 1 mg/kg, ip administered once every other day measured for 7 days. The note with it: in vivo, 168 h, time 7 day. The format is organism-based. The method in brief:
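Male C57BL/6 mice got colistin 20 mg/kg SC daily for 7 days, with peptide 1 mg/kg intraperitoneally every other day; groups of n = 5. Survival was tracked by Kaplan–Meier and compared by log-rank (Mantel–Cox) test.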

In series [16] the test system is Mus musculus. As to the kind of experiment: Protection against […] C57BL/6 mouse model assessed as decrease in serum creatinine level at 1 mg/kg, ip measured after 23 hrs. It counts as functional, organism-based.
For series [17], the system named is Epithelial cell. The series is described as follows: Reversal of H2O2-induced p16 mRNA level in human tubular epithelial cells at 10 to 100 nM by qPCR analysis. The format is functional, cell-based. Conditions: dose 10-100 nM.
Series [18] concerns Mus musculus. As to the kind of experiment: Protection against […] C57BL/6 mouse model assessed as decrease in NGAL level at 1 mg/kg, ip administered thrice a week prior to induction of bilateral ischemia-reperfusion injury measured after 6 days by IHC analysis. It counts as functional, organism-based. Conditions: time 6.0 day.
Series [19] has as its system Epithelial cell. The series is described as follows: Inhibition of H2O2-induced intracellular ROS level in human tubular epithelial cells at 20 to 60 nM pretreated for 3 hrs followed by H2O2 addition measured after 30 mins by H2DCFDA staining based analysis. It counts as functional. Conditions: dose 20-60 nM. In outline:
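hTECs seeded, 24 h later given peptide 3 h, then H2O2 1 mM for 30 min; H2DCFDA 25 μM for 30 min, washed, read in HBSS on plate reader at 37 °C (Ex/Em 485/535 nm).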

In the case of `CC(=O)N[C@@H](CC1CCCCC1)C(=O)N[C@H]1CSSC[C@@H](C(=O)N[C@@H](CCCNC(=N)N)C(N)=O)NC(=O)[C@H](CC2CCCCC2)NC(=O)[C@H](CCCNC(=N)N)NC(=O)[C@H](CCCNC(=N)N)NC(=O)[C@H](CC2CCCCC2)NC(=O)[C@H](CC(C)C)NC(=O)[C@H](CCCNC(=N)N)NC(=O)[C@@H](NC(=O)[C@H](CC2CCCCC2)NC(=O)c2ccc3c(c2)C(=O)OC32c3ccc(N(C)C)cc3Oc3cc(N(C)C)ccc32)CSSC[C@@H](C(=O)N[C@@H](CCCNC(=N)N)C(N)=O)NC(=O)[C@H](CC2CCCCC2)NC(=O)[C@H](CCCNC(=N)N)NC(=O)[C@H](CCCNC(=N)N)NC(=O)[C@H](CC2CCCCC2)NC(=O)[C@H](CC(C)C)NC(=O)[C@H](CCCNC(=N)N)NC1=O` (I: Ac-[Cha]CRL[Cha]RR[Cha]CR-NH2 / II: 5TAMRA-[Cha]CRL[Cha]RR[Cha]CR-NH2; disulfide I:2-II:9, I:9-II:2), the result with Mus musculus [1], in the series on Epithelial cell [2], with Mus musculus [3], with Mus musculus [4], in the series with Epithelial cell [5] and in the series on Mus musculus [6] was Active. Also, the result in the series on Mus musculus [7], in the series with Epithelial cell [8], with Mus musculus [9], with Mus musculus [10], in the series on Epithelial cell [11] and with Mus musculus [12] was Active. Further, the result in the series on HeLa, with Mus musculus [16], with Epithelial cell [17] and in the series with Mus musculus [18] was Active. In addition, in the series with Mitochondria, the inhibition entry is “Dose-Dependent Effect”. Moreover, in series [13], the Drug uptake result is “Active”. Also, the Activity result is “Dose-Dependent Effect” with Epithelial cell [14] and “Non-Toxic” in series [15]. For the same molecule, the inhibition result in the series on Epithelial cell [19] is “Active”.
